“Also recorded” adds a separate entry of the source. Bridges are numbered along the chain shown (N, C = ends). Where no end group is shown, it is not given here.

Test [1] addresses T1, ER (ERECTA) ectodomain, ERΔK-GFP (Arabidopsis thaliana, UniProt Q42371).
T1 sequence (Q42371 25-580 limits assumed): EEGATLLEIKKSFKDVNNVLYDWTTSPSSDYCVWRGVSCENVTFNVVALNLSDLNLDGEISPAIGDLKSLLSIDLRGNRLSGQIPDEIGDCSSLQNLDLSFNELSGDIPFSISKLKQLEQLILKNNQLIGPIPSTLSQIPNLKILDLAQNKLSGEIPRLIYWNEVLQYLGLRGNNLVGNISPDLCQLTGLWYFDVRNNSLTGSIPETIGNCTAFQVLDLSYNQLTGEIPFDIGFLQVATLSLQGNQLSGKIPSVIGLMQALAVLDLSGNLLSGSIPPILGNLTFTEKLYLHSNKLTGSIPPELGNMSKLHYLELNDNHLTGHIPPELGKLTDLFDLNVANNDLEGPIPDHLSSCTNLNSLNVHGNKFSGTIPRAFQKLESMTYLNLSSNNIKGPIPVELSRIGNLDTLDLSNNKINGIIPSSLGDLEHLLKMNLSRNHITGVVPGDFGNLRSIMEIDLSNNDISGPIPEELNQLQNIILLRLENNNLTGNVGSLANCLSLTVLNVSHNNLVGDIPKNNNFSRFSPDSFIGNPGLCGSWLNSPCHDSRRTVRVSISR
Briefly: QCM direct binding, ERΔK-GFP-functionalized chip. The note with it: frequency change, phosphate buffer, 4°C. The procedure, abridged:
(§1)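 Purified GFP-fused receptors (ERΔK-GFP, TMM-GFP) or control GFP are obtained from N. benthamiana. They are immobilised on gold QCM chips via anti-GFP antibody. Solutions of HPLC-purified, bioassay-verified bioactive peptide are then introduced, and binding is recorded as frequency change. Each run yields 10-20 points (average, SD). Replicate runs: ER n=4 Stomagen, n=2 MEPF2; TMM n=2 Stomagen, n=3 MEPF2; GFP n=3 Stomagen, n=2 MEPF2.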

Test [2] concerns the target T2, TMM (TOO MANY MOUTHS), TMM-GFP (Arabidopsis thaliana, UniProt Q9SSD1).
T2 sequence (Q9SSD1 24-496): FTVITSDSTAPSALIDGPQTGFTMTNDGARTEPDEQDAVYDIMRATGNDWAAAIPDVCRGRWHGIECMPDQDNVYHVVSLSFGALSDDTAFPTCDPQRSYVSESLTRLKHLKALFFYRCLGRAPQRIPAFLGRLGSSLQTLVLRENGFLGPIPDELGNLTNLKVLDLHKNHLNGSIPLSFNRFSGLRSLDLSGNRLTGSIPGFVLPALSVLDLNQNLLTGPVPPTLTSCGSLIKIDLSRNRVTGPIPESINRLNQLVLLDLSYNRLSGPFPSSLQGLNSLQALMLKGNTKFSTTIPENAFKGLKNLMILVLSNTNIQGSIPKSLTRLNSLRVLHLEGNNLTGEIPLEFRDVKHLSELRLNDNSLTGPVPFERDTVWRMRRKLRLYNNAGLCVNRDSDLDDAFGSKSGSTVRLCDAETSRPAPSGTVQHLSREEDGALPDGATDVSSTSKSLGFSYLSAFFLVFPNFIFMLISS
The experiment in a line: QCM direct binding, TMM-GFP-functionalized chip. As to conditions: frequency change, phosphate buffer, 4°C. A digest of the protocol: as §1

A further test relates to GFP. Briefly: QCM direct binding, control GFP chip. As to conditions: frequency change, phosphate buffer, 4°C, Stomagen n=3, MEPF2 n=2. A digest of the protocol:
as §1

In the next test the target is T3, ER ectodomain (ERΔK-GFP) (Arabidopsis thaliana, UniProt Q42371).
T3 sequence (Q42371 25-580 limits assumed): T1 sequence (Q42371 25-580 limits assumed)
The experiment in a line: Ligand competition assay, Stomagen vs MEPF2-MYC-HIS for binding to ER. The procedure, abridged:
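ER ectodomain–GFP (ERΔK-GFP) is expressed in N. benthamiana, and microsomal fractions are prepared. Fractions are incubated with 1 μM bioactive MEPF2-MYC-HIS plus Stomagen at 0-23.4 μM, then ER is immunoprecipitated. The co-IP'd tagged MEPF2 is immunoblotted first, and the same blot is re-probed with anti-Stomagen antibody. Blots are quantified from four biological replicates (S.E.M.), and IC50 is derived from this immunoblot-based quantification.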

For the next test, the system named is TMM. Briefly: Co-IP with TMM-GFP. It counts as binding, Arabidopsis. The note with it: N. benthamiana microsomal fraction; 1 μM peptide; anti-GFP IP.
For test [3], the system named is Arabidopsis wild-type seedlings, abaxial cotyledon epidermis. In kind it is in vivo. The note with it: independent batch of Stomagen used in Fig. 3c, five days, n=8 (Peak 1), n=6 (Peak 2).
A further test has as its system MPK3 and MPK6. Briefly: MAPK phosphorylation assay in Arabidopsis seedlings. It counts as in vivo. The note with it: MEPF2 2.5 μM, Arabidopsis wild-type seedlings; anti-phosphoERK immunoblot. A digest of the protocol: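 Peptide (MEPF2) is applied to wild-type Arabidopsis seedlings and sampled over a time course. Heat-denatured peptide serves as a control. Extracts are immunoblotted with anti-phosphoERK antibody to detect phosphorylated MPK6 and MPK3, and Coomassie-stained total protein is shown. Four and two biological replicates are run for the two blot series.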
In general terms: A western blot detects proteins with antibodies after separation by electrophoresis.

In test [4] the target is ER ectodomain fused to GFP (ERΔK-GFP) (Arabidopsis). The experiment in a line: co-IP.

“IGSTAPTCTYNECRGCRYKCRAEQVPVEGNDPINSAYHYRCVCHR (disulfide 8-41, 13-20, 16-43) [Stomagen]”: the “binding to ERΔK-GFP (words)” value in test [1] is “saturable binding to the ER ectodomain fused to GFP (ERΔK-GFP) with similar dissociation constants at a nanomolar range; also recorded: bind to ER and TMM with a similar affinity”. For the same molecule, in test [2], the “binding to TMM (words)” value was “bound to TMM with high affinity; also recorded: bind to ER and TMM with a similar affinity”. In addition, in the test on GFP, the “binding to control GFP” value is given as “No significant binding”. Further, on ER ectodomain (ERΔK-GFP), the IC50 was found to be 454 nM. At ER ectodomain (ERΔK-GFP) (1 μM bioactive MEPF2-MYC-HIS, increasing Stomagen 0-23.4 μM, IP and immunoblot), the “replacement of MEPF2 for ER-binding” value was “replaced MEPF2 for ER-binding”. In addition, in the test on TMM, the “association with TMM by Co-IP” value is “associates with all ER-family RKs and TMM”. For the same molecule, the “bioactivity, HPLC peaks of independent batch used for QCM” value in test [3] was “bioactive”.
As to “TGSSLPDCSYACGACSPCKRVMISFECSVAESCSVIYRCTCRGRYYHVPSRA (disulfide 8-39, 12-18, 15-41, 27-33) [MEPF2]”, the “binding to ERΔK-GFP (words)” value in test [1] is “saturable binding to the ER ectodomain fused to GFP (ERΔK-GFP) with similar dissociation constants at a nanomolar range”; in test [1] (listed as EPF2), “bind to ER and TMM with a similar affinity”. For the same molecule, the “binding to TMM (words)” value was “bound to TMM with high affinity” in test [2]; “bind to ER and TMM with a similar affinity” in test [2] (listed as EPF2). Moreover, the “binding to control GFP” value in the test with GFP was “No significant binding”. Further, the “time after which MPK3/MPK6 phosphorylation declined” value in the test with MPK3 and MPK6 is 2 h. Also, in the test on MPK3 and MPK6, the “time to phosphorylation of MPK3 and MPK6” value is on record as 10 min.
On to IGSTAPTCTYNECRGCRYKCRAEQVPVEGNDPINSAYHYRCVCHR [Stomagen/EPF-LIKE9 peptide (bioactive Stomagen)], for which, in test [4], the half-inhibitory concentration (IC50) turned out to be 454 nM.

Usually IC50 stands for the concentration at which inhibition is half-maximal. Low readings indicate greater potency in that assay, high ones weaker potency in that assay.

The values above are taken from publication PMC4532310 (Nature, 2015).
